Data from ChEMBL document CHEMBL3792273, “Synthesis and pharmacological evaluation of mono-arylimidamides as antileishmanial agents” (Bioorg Med Chem Lett, 2016).

Columns and labels:
[1] = Selectivity index, ratio of IC50 for cytotoxic activity against mouse J774 cells to IC50 for antileishmanial activity against Leishmania donovani; format: toxicity, cell-based; details: read-out: Ratio IC50
[2] = Selectivity index, ratio of IC50 for cytotoxic activity against mouse J774 cells to IC50 for antileishmanial activity against Leishmania amazonensis amastigotes; format: toxicity, cell-based; details: read-out: Ratio IC50
Mus musculus = assay: Toxicity in BALB/c mouse assessed as drug tolerance at 30 mg/kg/day, ip for 5 days; format: organism-based; details: in vivo, 120 h
Outline: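 Compound was dissolved in water and injected i.p. into healthy, uninfected BALB/c mice at 30 mg/kg/day once daily for 5 consecutive days to assess in vivo tolerability.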

Leishmania amazonensis [3] = assay: Antileishmanial activity against Leishmania amazonensis infected in mouse peritoneal macrophages after 72 hrs using 2 hrs parasite exposed mouse peritoneal macrophages
[4] = Drug level in BALB/c mouse spleen at 40 mg/kg, po administered as single dose after 24 hrs; format: ADME, organism-based; details: read-out: Drug uptake
Outline: (§1)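 Mice received a single oral dose of 100 μmol/kg (40 mg/kg). Compound levels in plasma, liver, spleen and kidney were measured at 1, 2 and 24 h post-dose and reported as concentrations. Values are means ± standard errors of triplicate determinations.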

Leishmania amazonensis [5] = assay: Antileishmanial activity against beta-lactamase expressing Leishmania amazonensis amastigotes overnight infected in CD1 mouse macrophages incubated for 72 hrs by nitrocefin dye based assay in presence of posaconazole; format: functional, organism-based
[6] = Drug level in BALB/c mouse liver at 40 mg/kg, po administered as single dose after 24 hrs; format: ADME, organism-based; details: read-out: Drug uptake; outline: as §1
[7] = Drug level in BALB/c mouse spleen at 40 mg/kg, po administered as single dose after 1 hr; format: ADME, organism-based; details: read-out: Drug uptake; outline: as §1
[8] = Drug level in BALB/c mouse plasma at 40 mg/kg, po administered as single dose after 24 hrs; format: ADME, organism-based; outline: as §1
[9] = Drug level in BALB/c mouse plasma at 40 mg/kg, po administered as single dose after 1 hr; format: ADME, organism-based; outline: as §1
[10] = Drug level in BALB/c mouse liver at 40 mg/kg, po administered as single dose after 1 hr; format: ADME, organism-based; details: read-out: Drug uptake; outline: as §1

| SMILES | selectivity ratio [1] | selectivity ratio [2] | Activity (Mus musculus) | further results |
| --- | --- | --- | --- | --- |
| CC(C)Oc1cc(NC(=N)c2ccccn2)ccc1-c1ccc(-c2ccccc2)s1 | 3.1 | 3 |  |  |
| CC(C)Oc1cc(NC(=N)c2ccccn2)ccc1-c1cnc(-c2ccccc2)o1 | 24 | 41 |  |  |
| CC(C)Oc1cc(NC(=N)c2ccccn2)ccc1-c1ccc(-c2ccco2)o1.Cl | ≥ 25 | ≥ 25 | Non-toxic |  |
| CS(=O)(=O)O.N=C(Nc1ccc(-c2ccc(-c3ccccc3)o2)c(OC2CCCC2)c1)c1ccccn1 | ≥ 25 | ≥ 25 | Non-toxic |  |
| CC[C@@H]([C@H](C)O)n1ncn(-c2ccc(N3CCN(c4ccc(OC[C@@H]5CO[C@@](Cn6cncn6)(c6ccc(F)cc6F)C5)cc4)CC3)cc2)c1=O [POSACONAZOLE] |  |  |  | IC50 (Leishmania amazonensis [3]): 1.6 µM |
| CC(C)Oc1cc(NC(=N)c2ncccn2)ccc1-c1ccc(-c2ccccc2)o1 | 27 | 18 |  |  |
| COc1ccc(-n2cc(-c3ccc(NC(=N)c4ccccn4)cc3OC(C)C)nn2)cc1 | 10 | 5.5 |  |  |
| CC(C)Oc1cc(NC(=N)c2ccccn2)ccc1-c1ccc(-c2ccccc2)o1.CS(=O)(=O)O | ≥ 25 | ≥ 25 | Non-toxic | concentration at 24 h [4]: 600 nM; IC50 (Leishmania amazonensis [5]): 0.055 µM; concentration at 24 h [6]: 600 nM; concentration at 1 h [7]: 4700 nM; concentration at 24 h [8]: 140 nM; concentration at 1 h [9]: 1900 nM; concentration at 1 h [10]: 12600 nM |
